We go through two compounds from article PMC6853148 (Clinical and Translational Science, 2019).

Read-outs that look alike come from different tables or passages of the source. Where only a bound is given, the exact number is not on record here.

Series [1] deals with P‐glycoprotein. The conditions noted are these: cited from earlier work.
The subject of series [2] is breast cancer resistance protein. The conditions noted are these: cited from earlier work.
Series [3] is described as follows: Population PK model of venetoclax in healthy subjects. It is filed as in vivo, healthy female subjects. The procedure, abridged: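 Pooled data from 203 healthy women (21–65 y, BMI 18.6–30.1 kg/m2) given oral doses of 10–400 mg, 1–4 times with ≥7-day washout, after a 10-h fast or within 30 min of a low/moderate/high-fat breakfast. Serial plasma sampling up to 96 h; assayed by liquid–liquid extraction LC-MS/MS. Two-compartment nonlinear mixed-effects model with lagged first-order absorption, exponential IIV on CL/F, Vc/F and F, and combined residual error. Covariates kept by backward elimination (P < 0.01); low-fat meal as reference.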

For series [4], the system named is B‐lymphocytes. It is filed as in vivo, healthy female subjects. The conditions noted are these: for time for B‐lymphocytes to recover to 90% of baseline levels: average. The procedure, abridged: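 B-lymphocytes counted at baseline and after dosing. Individual post hoc PK estimates were fixed, then a Friberg-type semimechanistic model was fitted with a linear drug effect. It has a proliferation compartment, sequential transit compartments, a circulating pool, and feedback (baseline/current count, exponent γ). Baseline was the median predose count, with IIV. Log-transformed counts were fitted with additive residual error and checked by goodness-of-fit plots. Simulations covered single doses.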

For series [5] the following is noted: 4‐week dog studies, male; no reference given; cited from earlier work.
For series [6] the following is noted: cited from earlier work.
The subject of series [7] is CYP3A. The conditions noted are these: cited from earlier work.
Series [8] deals with B cells. The conditions noted are these: patients with rheumatoid arthritis; cited from earlier work.
Where [9] appears, read: covariate effect on bio-availability relative to low-fat meal.
The mark [10] stands for this setting: model simulation, 200 mg single dose.

As for `CC1(C)CCC(CN2CCN(c3ccc(C(=O)NS(=O)(=O)c4ccc(NCC5CCOCC5)c([N+](=O)[O-])c4)c(Oc4cnc5[nH]ccc5c4)c3)CC2)=C(c2ccc(Cl)cc2)C1` [venetoclax, Venetoclax], in series [1], the “P‐glycoprotein transporter substrate” value is “substrate”. Besides, the “breast cancer resistance protein transporter substrate” value in series [2] was “substrate”. In addition, in series [3] (setting [9]), the “Fasting on F1” value is given as 0.29 and the “Moderate/high‐fat on F1” value is 1.47. Further, the “Chinese on F1” value in series [3] (covariate effect on bio-availability, Chinese ethnicity) turned out to be 1.53. For the same compound, in series [3] (covariate effect on bio-availability, coadministration of azithromycin), the “Azithromycin on F1” value is recorded as 0.65. In addition, in series [3] (covariate effect on bio-availability, coadministration of rifampin), the “Rifampin on F1” value is 4.91. Also, the “Low fat on F1” value in series [3] (covariate effect on bio-availability, low-fat meal is the reference category) is given as 1. In series [3] (female, human, plasma, oral), the Vd is 99 L. In series [3] (in vivo), the “higher bioavailability with coadministration of rifampin” value is 391%, the “higher clearance with coadministration of rifampin” value is 167% and the “lower bio‐availability with coadministration of azithromycin” value was found to be 35%. Also, in series [3] (parameter Fixed, not estimated), the “Dose nonlinearity on F1” value is on record as −0.178. Further, in series [3] (population PK estimate), the “ALAG, absorption lag time” value was 0.04 days and the “KA, absorption rate” value is 3.83 day⁻¹. Besides, the “CL/F, apparent clearance” value in series [3] (population PK estimate, oral, healthy subjects) is listed as 449 L/day. Further, in series [3] (relative to a low‐fat meal), the “higher bio‐availability with a moderate/high‐fat meal” value is 47% and the “lower bio‐availability under fasting conditions” value is 71%. Besides, in series [4] (even at the 400 mg dose), the “B‐cell count recovered to 90% of baseline” value was at most 2 months. Further, in series [4] (linear drug effect on B-lymphocytes, PD model parameter estimate), the “Slope of drug effect” value is recorded as 20.9. For the same compound, in series [4] (setting [10]), the “decrease in B‐lymphocytes” value is listed as 24% (15–35%) and the “time for B‐lymphocytes to recover to 90% of baseline levels” value was 48 (21–64) days. Besides, the “time for B‐lymphocytes to recover to 90% of baseline levels” value in series [4] (model simulation, 400 mg single dose) is on record as 59 (30–66) days. Besides, in series [4] (model simulation, three 200 mg doses every week or every other week), the “recovery of B‐lymphocytes to 90% of baseline levels” value was at most 2 months. Further, the “time for B‐cell count to rise back to baseline” value in series [4] (simulations/observed data) is recorded as 2–3 months. Further, in series [5], the toxicology finding result is on record as “testicular toxicity (germ cell loss)”. The “increase of venetoclax exposures by food” value in series [6] (compared with fasting conditions) is reported as “threefold to fivefold”. In addition, the “mean terminal elimination half‐life” value in series [6] (healthy subjects) is 17 h. The “mean terminal elimination half‐life” value in series [6] (subjects with severe hepatic impairment) was 35 h. Moreover, the metabolizing enzyme entry in series [7] is recorded as “mainly metabolized by CYP3A”.

In the case of rituximab, the “time of reduction in B cells from circulation postinfusion” value in series [8] is listed as 1–28 weeks.
